Laboratory results reported in ChEMBL document CHEMBL5252539, “In vitro biological evaluation of new antimycobacterial salicylanilide-tuftsin conjugates” (Eur J Med Chem, 2017).
In brackets after ≈: the same amount, converted by molar mass. Activity calls are given as the source filed them. The calls are words filed in the database; no cut-off is given here. *1 amine or outer side, *2 acyl side, *3 side chain or, on linkers, in order; H or OH if unused. Where a SMILES comes first, the peptide text is derived from it. [ ]: non-standard residue; d: D form. The star is where a group is joined. X4 = O=C(Nc1ccc(C(F)(F)F)cc1)c1cc(/C=N\OCC(=O)*)ccc1O; X2 = C/C(=N\OCC(=O)*)c1ccc(NC(=O)c2cc(Br)ccc2O)cc1; X1 = C/C(=N\OCC(=O)[*:2])c1ccc(N[*:1])cc1; Benzoyl(5-Br-2-OH) = O=C(c1cc(Br)ccc1O)*; Butyryl = CCCC(=O)*

Columns and labels:
[1] = tested on: Mycobacterium tuberculosis; assay: […] antimycobacterial activity against Mycobacterium tuberculosis H37Rv ATCC 27294 infected in human MONO-MAC-6 cells assessed as reduction in colony forming unit at 250 uM for 6 days by colony counting based analysis; type: functional, organism-based; conditions: time 6.0 day
In short: (§1)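 MonoMac6 monolayers infected with H37Rv, then treated with compound at 125 or 250 µM for 3 days. Treatment repeated with fresh compound solution for another 3 days. Intracellular bacteria quantified as CFU against untreated infected cells.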

[2] = tested on: Mycobacterium tuberculosis; assay: Antimycobacterial activity against Mycobacterium tuberculosis H37Rv ATCC 27294 assessed as reduction in bacterial growth after 21 days by serial dilution method; type: functional; conditions: H37Rv ATCC 27294, 504 h, time 21 day
In short: (§2)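 Broth MIC in Sula semisynthetic medium, pH 6.5; 4-week incubation, with 21-day values […] where indicated. Drug-free inoculated bacteria served as growth control. MIC also expressed as drug content (µg/mL) = MIC (µM) × average SAL molar mass × number of SAL per conjugate / 1000.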

[3] = tested on: Mycobacteroides abscessus; assay: Antimycobacterial activity against Mycobacterium abscessus ATCC 19977 assessed as reduction in colony forming unit after 7 days by serial dilution method; type: functional, organism-based; conditions: time 7.0 day
In short: (§3)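 MIC determined in Sula semisynthetic medium, pH 6.5, 1 week incubation. Growth inhibition confirmed by plating on Löwenstein-Jensen solid medium and counting CFU. Bacteria inoculated without drug served as growth control.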

[4] = tested on: Mycobacterium tuberculosis; assay: Antimycobacterial activity against Mycobacterium tuberculosis H37Rv ATCC 27294 assessed as reduction in colony forming unit after 28 days by serial dilution method; type: functional, organism-based; conditions: time 28.0 day
In short: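 After the 4-week MIC incubation in Sula semisynthetic medium (pH 6.5), growth inhibition confirmed by plating on Löwenstein-Jensen solid medium and counting colony forming units.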

[5] = tested on: MONO-MAC-6; assay: Cytostatic activity against human MONO-MAC-6 cells assessed as reduction in cell viability incubated for 24 hrs by MTT assay; type: functional, cell-based; conditions: MONO-MAC-6, 24 h
In short: (§4)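 MTT viability assay after 24 h exposure of MonoMac6 human monocytic cells or HepG2 human hepatocellular carcinoma cells. Top concentration 200 μM. IC50 taken from dose-response curves as the concentration reducing viability to 50% of maximal.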

[6] = Selectivity index, ratio of IC50 for cytostatic activity against human MONO-MAC-6 cells to MIC for antimycobacterial activity against Mycobacterium tuberculosis H37Rv ATCC 27294; type: toxicity, cell-based; conditions: read-out: Selectivity Index
In short: (§5)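 MTT assay on MonoMac6 or HepG2 cells after 24 h exposure, top concentration 200 µM. SI = IC50 (µM)/MIC (µM) against H37Rv from the 4-week Sula medium assay.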

[7] = tested on: HepG2; assay: Cytostatic activity against human HepG2 cells assessed as reduction in cell viability incubated for 24 hrs by MTT assay; type: functional, cell-based; conditions: HepG2, 24 h; in short: as §4
[8] = Selectivity index, ratio of IC50 for cytostatic activity against human HepG2 cells to MIC for antimycobacterial activity against Mycobacterium tuberculosis H37Rv ATCC 27294; type: toxicity, cell-based; conditions: read-out: Selectivity Index; in short: as §5
[9] = tested on: Mycobacterium tuberculosis; assay: […] antimycobacterial activity against Mycobacterium tuberculosis H37Rv ATCC 27294 infected in human MONO-MAC-6 cells assessed as reduction in colony forming unit at 125 uM for 6 days by colony counting based analysis; type: functional, organism-based; conditions: time 6.0 day; in short: as §1
[10] = Stability in rat liver lysosomal homogenate assessed as drug degradation at 50 uM and measured upto 24 hrs by HPLC-MS analysis; type: ADME, subcellular, Lysosome; conditions: tissue homogenate
In short: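 Conjugates incubated in rat liver lysosomal homogenate. Reaction mixtures sampled at 5 min, 1 h, 2 h, 4 h, 8 h and 24 h and analysed by HPLC-MS (chromatograms and mass spectra) to identify intact conjugate, fragments and cleavage sites.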

[11] = tested on: Mycobacterium tuberculosis; assay: Antimycobacterial activity against Mycobacterium tuberculosis H37Rv ATCC 27294 assessed as reduction in bacterial growth after 28 days by serial dilution method; type: functional; conditions: H37Rv ATCC 27294, 672 h, time 28 day; in short: as §2
[12] = tested on: Mycobacteroides abscessus; assay: Antimycobacterial activity against Mycobacterium abscessus ATCC 19977 assessed as reduction in bacterial growth after 7 days by serial dilution method; type: functional; conditions: ATCC 19977, 168 h, time 7 day; in short: as §3
[13] = Retention time of the compound by RP-HPLC analysis; type: physicochemical
In short: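 Analytical RP-HPLC on a C18 column (5 μm, 100 Å, 4.6 × 150 mm). Eluent A 0.1% TFA in water, eluent B 0.1% TFA in acetonitrile-water 80:20. Gradient 0% B for 5 min, to 60% B at 15 min, to 100% B at 25 min. Flow 1 mL/min, detection at 220 nm.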

SMILES | Activity [1] | MIC [2] [µM] | Activity [3] | Activity [4] | IC50 [5] [µM] | selectivity ratio [6] | IC50 [7] [µM] | selectivity ratio [8] | Activity [9] | Stability [10] | MIC [11] [µM] | MIC [12] [µM] | Retention_time [13] [min]
C/C(=N\OCC(=O)N[C@H](C(=O)O)[C@@H](C)O)c1ccc(NC(=O)c2cc(Br)ccc2O)cc1 | Active | 394 (≈ 200 µg/mL) | Active | Active | > 200 | > 0.5 | > 200 | > 0.5 | Active | – | – | – | –
C/C(=N\OCC(=O)N[C@H](C(=O)N[C@@H](CCCCN)C(=O)N1CCC[C@H]1C(=O)N[C@@H](CCCCN)C(=O)NCC(=O)O)[C@@H](C)O)c1ccc(NC(=O)c2cc(Br)ccc2O)cc1 ({Benzoyl(5-Br-2-OH)}-[X1]TKPKG-OH) | Active | – | Active | Active | > 200 | > 3.1 | 191 | 2.9 | Active | Unstable | 65.3 (≈ 60 µg/mL) | 218 (≈ 200 µg/mL) | –
C/C(=N\OCC(=O)N[C@H](C(=O)N[C@@H](CCCCN)C(=O)N1CCC[C@H]1C(=O)N[C@@H](CCCNC(=N)N)C(=O)O)[C@@H](C)O)c1ccc(NC(=O)c2cc(Br)ccc2O)cc1 ({Benzoyl(5-Br-2-OH)}-[X1]TKPR-OH) | Active | – | Active | Active | > 200 | > 4.4 | > 200 | > 4.4 | Active | Unstable | 45 (≈ 40 µg/mL) | 225 (≈ 200 µg/mL) | –
C/C(=N\OCC(=O)NCC(=O)O)c1ccc(NC(=O)c2cc(Br)ccc2O)cc1 | Active | 215 (≈ 100 µg/mL) | Active | Active | > 200 | > 0.9 | > 200 | > 0.9 | Active | – | – | – | –
C/C(=N\OCC(=O)N[C@H](C(=O)N[C@@H](CCCCN)C(=O)N1CCC[C@H]1C(=O)N1CCC[C@H]1C(=O)N[C@@H](CCCNC(=N)N)C(=O)O)[C@@H](C)O)c1ccc(NC(=O)c2cc(Br)ccc2O)cc1 | – | – | – | – | > 200 | > 9.9 | > 200 | > 9.9 | – | Unstable | – | – | –
C/C(=N\OCC(=O)NCCCC[C@H](NC(=O)[C@@H]1CCCN1C(=O)[C@H](CCCCN)NC(=O)[C@@H](NC(=O)CO/N=C(\C)c1ccc(NC(=O)c2cc(Br)ccc2O)cc1)[C@@H](C)O)C(=O)NCC(=O)N[C@H](C(=O)N[C@@H](CCCCN)C(=O)N1CCC[C@H]1C(=O)N[C@@H](CCCCN)C(=O)NCC(=O)N[C@H](C(=O)N[C@@H](CCCCN)C(=O)N1CCC[C@H]1C(=O)N[C@@H](CCCCN)C(=O)NCC(=O)N[C@H](C(=O)N[C@@H](CCCCN)C(=O)N1CCC[C@H]1C(=O)N[C@@H](CCCCN)C(=O)NCC(N)=O)[C@@H](C)O)[C@@H](C)O)[C@@H](C)O)c1ccc(NC(=O)c2cc(Br)ccc2O)cc1 ({Benzoyl(5-Br-2-OH)}-[X1]TKPK(X2)GTKPKGTKPKGTKPKG-NH2) | Active | – | Active | Active | 39.1 | 0.9 | 79.7 | 1.9 | inactive | Unstable | 42.2 (≈ 120 µg/mL) | 70.4 (≈ 200 µg/mL) | 16.3
C[C@@H](O)[C@H](NC(=O)CNC(=O)[C@H](CCCCN)NC(=O)[C@@H]1CCCN1C(=O)[C@H](CCCCN)NC(=O)[C@@H](NC(=O)CNC(=O)[C@H](CCCCN)NC(=O)[C@@H]1CCCN1C(=O)[C@H](CCCCN)NC(=O)[C@@H](NC(=O)CNC(=O)[C@H](CCCCN)NC(=O)[C@@H]1CCCN1C(=O)[C@H](CCCCN)NC(=O)[C@@H](NC(=O)CO/N=C\c1ccc(O)c(C(=O)Nc2ccc(C(F)(F)F)cc2)c1)[C@@H](C)O)[C@@H](C)O)[C@@H](C)O)C(=O)N[C@@H](CCCCN)C(=O)N1CCC[C@H]1C(=O)N[C@@H](CCCCN)C(=O)NCC(N)=O (X4-TKPKGTKPKGTKPKGTKPKG-NH2) | Active | 82.4 (≈ 200 µg/mL) | Active | Active | > 200 | > 2.4 | > 200 | > 2.4 | Active | – | – | 41.2 (≈ 100 µg/mL) | –
CCCC(=O)NCCCC[C@H](NC(=O)[C@@H]1CCCN1C(=O)[C@H](CCCCN)NC(=O)[C@@H](NC(=O)CO/N=C(\C)c1ccc(NC(=O)c2cc(Br)ccc2O)cc1)[C@@H](C)O)C(=O)NCC(=O)N[C@H](C(=O)N[C@@H](CCCCN)C(=O)N1CCC[C@H]1C(=O)N[C@@H](CCCCN)C(=O)NCC(=O)N[C@H](C(=O)N[C@@H](CCCCN)C(=O)N1CCC[C@H]1C(=O)N[C@@H](CCCCN)C(=O)NCC(=O)N[C@H](C(=O)N[C@@H](CCCCN)C(=O)N1CCC[C@H]1C(=O)N[C@@H](CCCCN)C(=O)NCC(N)=O)[C@@H](C)O)[C@@H](C)O)[C@@H](C)O ({Benzoyl(5-Br-2-OH)}-[X1]TKPK(Butyryl)GTKPKGTKPKGTKPKG-NH2) | Active | – | Active | Active | > 200 | > 3.2 | 81.6 | 1.3 | Active | – | 63.4 (≈ 160 µg/mL) | 79.3 (≈ 200 µg/mL) | 14.7
C/C(=N\OCC(=O)NCC(=O)N[C@@H](Cc1ccccc1)C(=O)N[C@@H](CC(C)C)C(=O)NCC(=O)N[C@H](C(=O)N[C@@H](CCCCN)C(=O)N1CCC[C@H]1C(=O)N[C@@H](CCCCN)C(=O)NCC(N)=O)[C@@H](C)O)c1ccc(NC(=O)c2cc(Br)ccc2O)cc1 ({Benzoyl(5-Br-2-OH)}-[X1]GFLGTKPKG-NH2) | Active | – | Active | Active | > 200 | > 6.5 | 163 | 5.3 | Active | Unstable | 31 (≈ 40.1 µg/mL) | 155 (≈ 200 µg/mL) | –
C/C(=N\OCC(=O)NCC(=O)N[C@@H](Cc1ccccc1)C(=O)N[C@@H](CC(C)C)C(=O)NCC(=O)N[C@H](C(=O)N[C@@H](CCCCN)C(=O)N1CCC[C@H]1C(=O)N[C@@H](CCCCN)C(=O)NCC(=O)O)[C@@H](C)O)c1ccc(NC(=O)c2cc(Br)ccc2O)cc1 ({Benzoyl(5-Br-2-OH)}-[X1]GFLGTKPKG-OH) | Active | – | Active | Active | > 200 | > 4.3 | 58 | 1.3 | inactive | – | 46.4 (≈ 60 µg/mL) | 155 (≈ 200 µg/mL) | –
C/C(=N\OCC(=O)N[C@H](C(=O)N[C@@H](CCCCN)C(=O)N1CCC[C@H]1C(=O)N[C@@H](CCCCN)C(=O)NCC(=O)N[C@H](C(=O)N[C@@H](CCCCN)C(=O)N1CCC[C@H]1C(=O)N[C@@H](CCCCN)C(=O)NCC(N)=O)[C@@H](C)O)[C@@H](C)O)c1ccc(NC(=O)c2cc(Br)ccc2O)cc1 ({Benzoyl(5-Br-2-OH)}-[X1]TKPKGTKPKG-NH2) | Active | – | Active | Active | > 200 | > 1.1 | > 200 | > 1.1 | Active | Unstable | 175 (≈ 250 µg/mL) | 56 (≈ 80.1 µg/mL) | 14.9
